Results reported in ChEMBL document CHEMBL1126311, “Novel functional M1 selective muscarinic agonists. 2. Synthesis and structure-activity relationships of 3-pyrazinyl-1,2,5,6-tetrahydro-1-methylpyridines. Construction of a molecular model for the M1 pharmacophore” (J Med Chem, 1992).

Columns and labels:
Oryctolagus cuniculus [1] = species on record: Oryctolagus cuniculus; experiment: (§1) Efficacy at M1 receptor measured by the ability to inhibit the electrically stimulated twitch of the rabbit vas deferens; type: functional
In short: (§2)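 Cumulative concentration-effect curves with additions at 20-min intervals in two tissues; read-out twitch height decrease; if inhibition ≥50%, curves repeated in at least six tissues.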

[2] = biological target: T1, Muscarinic acetylcholine receptor M1 (Rattus norvegicus, UniProt P08482); experiment: In vitro binding affinity against rat hippocampus M1 receptor using [3H]oxotremorine-M (Oxo-M) as radioligand; type: tissue-based
T1 sequence (P08482 whole entry): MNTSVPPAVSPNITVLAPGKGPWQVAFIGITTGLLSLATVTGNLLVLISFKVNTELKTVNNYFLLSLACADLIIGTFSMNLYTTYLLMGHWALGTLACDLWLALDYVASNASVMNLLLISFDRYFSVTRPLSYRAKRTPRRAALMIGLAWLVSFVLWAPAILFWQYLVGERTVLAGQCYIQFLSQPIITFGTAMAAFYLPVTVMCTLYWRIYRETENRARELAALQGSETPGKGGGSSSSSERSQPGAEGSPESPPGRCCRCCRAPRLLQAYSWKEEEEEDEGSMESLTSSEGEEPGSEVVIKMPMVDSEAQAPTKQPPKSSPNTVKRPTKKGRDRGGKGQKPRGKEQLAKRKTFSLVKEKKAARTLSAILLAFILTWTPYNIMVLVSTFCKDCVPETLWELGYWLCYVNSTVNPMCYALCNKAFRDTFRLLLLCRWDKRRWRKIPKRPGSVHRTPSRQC
In short: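 Male Sprague-Dawley rat hippocampal P2 membranes (10 mg tissue wet weight, about 0.1 mg protein) with 3 nM [3H]oxotremorine-M in 20 mM Tris-Cl pH 7.4, 1 mL, 15 min at 25 °C.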

[3] = biological target: T1, Muscarinic acetylcholine receptor M1; experiment: In vitro binding affinity against rat hippocampus M1 receptor using [3H]pirenzepine (Pz) as radioligand; type: tissue-based
In short: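 Male Sprague-Dawley rat hippocampal P2 membranes (10 mg tissue wet weight, about 0.1 mg protein) with 1 nM [3H]pirenzepine in 20 mM Tris-Cl pH 7.4 containing 1 mM MnCl2, 1 mL, 60 min at 25 °C.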

[4] = biological target: T1, Muscarinic acetylcholine receptor M1; experiment: Displacement of [3H]pirenzepine (Pz) from rat hippocampus muscarinic acetylcholine receptor M1; type: tissue-based
[5] = biological target: T1, Muscarinic acetylcholine receptor M1; experiment: Displacement of [3H]oxotremorine-M (Oxo-M) from rat hippocampus muscarinic acetylcholine receptor M1; type: tissue-based
Oryctolagus cuniculus [6] = species on record: Oryctolagus cuniculus; experiment: as §1; type: functional, organism-based; in short: as §2

| SMILES | IC50 [2] [nM] | IC50 [3] [nM] | IC50 (Oryctolagus cuniculus [6]) [nM] | Max (Oryctolagus cuniculus [1]) [%] | IC50 [4] [nM] | IC50 [5] [nM] |
| --- | --- | --- | --- | --- | --- | --- |
| CCCCCCOc1nonc1C1=CCCN(C)C1 | – | – | – | 47 | – | – |
| COc1nccnc1C1=CCCN(C)C1 | 850 | 840 | – | 0 | – | – |
| CN1CCC=C(c2nccnc2Cl)C1 | – | – | – | – | > 1000 | 276 |
| CCCCCCNc1nsnc1C1=CCCN(C)C1 | – | – | – | 65 | – | – |
| CCCOc1nsnc1C1=CCCN(C)C1 | – | – | – | 25 | – | – |
| CCCCCSc1nccnc1C1=CCCN(C)C1 | 13 | 10 | – | 18 | – | – |

Continued, in another order:

| IC50 [2] [nM] | IC50 [3] [nM] | IC50 (Oryctolagus cuniculus [6]) [nM] | SMILES | Max (Oryctolagus cuniculus [1]) [%] | IC50 [4] [nM] | IC50 [5] [nM] |
| --- | --- | --- | --- | --- | --- | --- |
| 19 | 16 | – | CCCCCOc1nccnc1C1=CCCN(C)C1 | 29 | – | – |
| 44 | 28 | 224 | CCCCCCSc1nccnc1C1=CCCN(C)C1 | 62 | – | – |
| 200 | 175 | – | CCOc1nccnc1C1=CCCN(C)C1 | 14 | – | – |
| 20 | 17 | 266 | CCCCCCOc1nccnc1C1=CCCN(C)C1 | 93 | – | – |
| 58 | 65 | – | CCCOc1nccnc1C1=CCCN(C)C1 | 4 | – | – |
| 17 | 17 | – | CCCCOc1nccnc1C1=CCCN(C)C1 | 0 | – | – |
